From ChEMBL document CHEMBL1125374, “Novel anticancer prodrugs of butyric acid. 2” (J Med Chem, 1992) come the findings set out here.

The subject of data set [1] is B16-F10. Description: Inhibitory activity on growth of B16F10.9 melanoma cell line. The class given is functional, cell-based. As to conditions: Mus musculus. The gist of the method:
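B16F10.9 melanoma cells (4 x 10^4) seeded in 35-mm dishes in RPMI/10% FCS at 37 °C, 5% CO2. Compound added 6 h after seeding. On day 4 cells detached in PBS with 1 mM EDTA and counted electronically. IC50 read from viable cell number vs log concentration.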

Data set [2] is described as follows: Lethal dose was determined. The class given is toxicity. As to conditions: mouse. The gist of the method:
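Acute toxicity in male and female BALB/c mice (3 experiments) and C57Bl mice (2 experiments), 6-8 weeks old, weighing 20 ± 0.5 g, in groups of 10. Each mouse got a single injection of 0.125-2.5 g/kg in propylene glycol, and LD50 was taken from mortality.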

In the next data set the test system is HL-60. Description: Concentration required for 50% proliferation inhibition of human promyelocytic HL-60 cell line. The class given is functional, cell-based. The method in brief:
(§1)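 Cells grown in RPMI with 10% fetal calf serum and 2 mM glutamine at 37 °C, 5% CO2. HL-60 (human promyelocytic) and WEHI (murine myelomonocytic) cells exposed to a titration of compound for 24 h. [3H]thymidine pulsed at 1 µCi/well during the last 14 h. Acid-insoluble counts collected on glass-fibre filters. IC50 taken from percent incorporation vs log concentration. At least two independent experiments.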

Another data set concerns WEHI. The data set can be described thus: Concentration required for 50% proliferation inhibition of myelomonocytic WEHI cell line. As to conditions: Mus musculus. Type of data set: functional, cell-based. The method in brief:
as §1

Data set [3] deals with B16-F10. Description: Effect on metastases of B16F10.9 melanoma cells (intraperitoneally implanted) in B6C3F1/OLAC/HSD mice was observed after administration of 50 mg/kg dose. Type of data set: functional, Mus musculus. As to conditions: route intraperitoneal.
Data set [4] has as its system B16-F10. The data set can be described thus: Effect on appearance of B16F10.9 colonies in semisolid agar. As to conditions: Mus musculus. Type of data set: functional, cell-based. The gist of the method: (§2)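 B16F10.9 cells (10^3) plated in the upper layer of a 0.6 mL RPMI soft-agar bilayer. Lower layer: conditioned medium 40, FCS 10, horse serum 15, agar 0.5 (% v/v). Upper layer: FCS 20, horse serum 20, agar 0.36. Compound added to the upper layer. Aggregates of more than 20 cells scored as colonies by inverted microscope after 7 days.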

For data set [5], the system named is B16-F10. Description: Effect on metastases of B16F10.9 melanoma cells (intravenously injected) was observed after administration of 50 mg/kg dose. As to conditions: route intraperitoneal.
Data set [6] relates to B16-F10. Description: Effect on metastases of B16F10.9 melanoma cells (intravenously injected) in C57BL/6 mice was observed after administration of 12.5 mg/kg. As to conditions: route intraperitoneal.
Data set [7] deals with B16-F10. Description: Effect on metastases of B16F10.9 melanoma cells (intravenously injected) in C57BL/6 mice was observed after administration of 25 mg/kg dose. As to conditions: route intraperitoneal.
Data set [8] concerns B16-F10. Described as above. As to conditions: route intraperitoneal. This is another data set of the same source.
Data set [9] has as its system B16-F10. The data set can be described thus: Effect on metastases of B16F10.9 melanoma cells (intravenously injected) in C57BL/6 mice was observed after administration of 100 mg/kg dose. As to conditions: route intraperitoneal.
Data set [10] deals with B16-F10. The data set is described as above. As to conditions: route intraperitoneal. This is another data set of the same source.
For data set [11], the system named is B16-F10. The data set can be described thus: Effect on metastases of B16F10.9 melanoma cells (intravenously inoculated) in C57BL/6 mice was observed after administration of 12.5 mg/kg dose. As to conditions: route intravenous.
Data set [12] has as its system B16-F10. Description: Effect on appearance of B16F10.9 colonies in semisolid agar at 1 mM. The class given is functional, Mus musculus. The gist of the method:
as §2

Regarding `CCCC(=O)OCOC(=O)C(C)(C)C` [AN-9], the IC50 (commonly the midpoint of a concentration-inhibition curve) was 82 µM in the data set with B16-F10 [1], 49.5 µM with HL-60, 75 µM in the data set with WEHI and 60 µM with B16-F10 [4]. In addition, the LD50 (commonly the dose expected to kill half of the subjects tested) in data set [2] came out at 1360 mg/kg. Besides, the “No. of lung lesions” value with B16-F10 [3] is 66.6; in the data set with B16-F10 [6], 97.89; in the data set on B16-F10 [7], 72.38; with B16-F10 [9] it was 140. In addition, the Lung weight with B16-F10 [5] is 0.0929 g; in the data set with B16-F10 [8], 0.135 g; with B16-F10 [10], 0.269 g; with B16-F10 [11], 0.1571 g.

`CCCC(=O)O` [BUTYRIC ACID] registered a Decrease with B16-F10 [12] of 22%. Besides, the figures for the IC50 with B16-F10 [1], with HL-60 and with WEHI were 933 µM, 1520 µM and 850 µM, respectively.

In the case of `O=P1(N(CCCl)CCCl)NCCCO1` (stereo not drawn) [CYCLOPHOSPHAMIDE ANHYDROUS], in the data set with B16-F10 [3], the “No. of lung lesions” value is given as 56.38.
